This is an account of results in paper PMC4697833 (Bioorganic & medicinal chemistry, 2015).

Data set [1] deals with NCI/ADR-RES (ovarian cancer; adriamycin-resistant). Nature of the data set: Alamar blue cytotoxicity assay, NCI/ADR-RES. Conditions: read-out: Growth inhibitory activity (IC50) NCI/ADR-RES; mean ± S.D. Format: cell-based, human. Summed up: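 Adherent NCI/ADR-RES cells were seeded at 5,000 cells/well 24 h prior to compound treatment and kept at 37 °C, 5% CO₂. Growth was measured by Alamar blue. IC50 values are mean ± S.D. over n ≥ 3 biological replicates.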
(In general: The colour change of resazurin is a common sign of viable cells or microbes.)

Data set [2] has as its system MCF-7 (breast adenocarcinoma). Nature of the data set: Alamar blue cytotoxicity assay, MCF-7. Format: cell-based, human. Summed up:
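MCF-7 cells were grown in MEM with 10% FBS, bovine insulin 0.01 mg/mL, penicillin and streptomycin at 37 °C in 5% CO₂. They were detached with trypsin-EDTA or TrypLE and seeded at 5,000 cells/well 24 h before dosing. Readout was Alamar blue reduction. IC50 is mean ± S.D. from n ≥ 3 biological replicates.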

The conditions of data set [3]: canine, oral dosing 100 mg/kg; cited from earlier work.
Data set [4] has as its system CCRF-CEM (acute lymphoblastic leukemia). Briefly: Alamar blue cytotoxicity assay, CCRF-CEM. Format: cell-based, human. To be noted: read-out: Growth inhibitory activity (IC50) CCRF-CEM. Summed up:
(§1)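 Suspension cells (CCRF-CEM; TEX in IMDM with L-glutamine, 15% FBS, SCF 20 ng/mL, IL-3 2 ng/mL, penicillin/streptomycin) were seeded at 10,000 cells/well 24 h before compound addition. Cultures were kept at 37 °C in humidified 5% CO₂. Viability was read with Alamar blue. IC50 is mean ± S.D. of n ≥ 3 biological replicates.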

The test system of another data set is DU-145 (prostate cancer). Briefly: Alamar blue cytotoxicity assay, DU-145. Format: cell-based, human. Conditions: read-out: Growth inhibitory activity (IC50) DU-145; mean ± S.D.
The subject of the next data set is mice. To be noted: continuous oral dosing 100 mg/kg daily for over four weeks; cited from earlier work.
The conditions of data set [5]: mice, oral dosing 100 mg/kg; cited from earlier work.
Data set [6] deals with HL-60 (acute promyelocytic leukemia). Briefly: Alamar blue cytotoxicity assay, HL-60. Format: cell-based, human. To be noted: read-out: Growth inhibitory activity (IC50) HL-60; mean ± S.D.
The conditions of data set [7]: cited from earlier work.
Data set [8] concerns CD34+CD38− BM cells. Briefly: Flow cytometry viability of CD34+CD38− bone marrow cells. Format: cell-based, human. Conditions: 25 µM, 12 h. An outline of the steps:
(§2)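 Cells were plated at 1 × 10⁶ cells/mL with test compound (25 µM) or doxorubicin (0.5 µM) for 12 h (final DMSO 0.03%). Staining was CD34/CD38, then Annexin V/7-AAD, with over 5 × 10⁴ events. Viability is the unstained fraction, mean ± S.D. of n ≥ 3; unpaired t-tests.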
Background: Flow cytometry measures light scatter and fluorescence of single cells or particles in a stream.

Data set [9] has as its system murine AML cell line B140H (cytarabine-resistant). Briefly: Murine cytotoxicity assay, B140H. Conditions: Mus musculus, read-out: Growth inhibitory activity (IC50) B140H. Format: cell-based. Summed up: (§3)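 Murine AML lines were used: B117P and B140P from BXH-2 mice, which develop leukemia from an endogenous murine leukemia virus, and their counterparts B117H and B140H. Cells per well were 25,000 (B117P), 28,000 (B117H), 36,000 (B140P) and 44,000 (B140H) in 96-well format. IC50 values are mean ± S.D. from biological triplicate.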

Data set [10] has as its system murine AML cell line B117H (cytarabine-resistant). Briefly: Murine cytotoxicity assay, B117H. Format: cell-based. Conditions: Mus musculus, read-out: Growth inhibitory activity (IC50) B117H. An outline of the steps: as §3
A further data set deals with CD34+CD38− TEX cells. Briefly: Flow cytometry viability of CD34+CD38− TEX cells. Format: cell-based. To be noted: Homo sapiens, 12 h, read-out: cell viability of CD34+CD38− TEX cells. Summed up: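 TEX cells at 1 × 10⁶ cells/mL were dosed for 12 h at 37 °C, 20% O₂, 5% CO₂ (final DMSO 0.03% v/v). Test compound was given at 25, 15 or 2.5 µM; the doxorubicin reference at 2.5, 0.5 or 0.05 µM. Cells were stained for CD34/CD38 (10 min, 4 °C), then Annexin V-FITC/7-AAD (10 min, RT, dark). Over 5 × 10⁴ events were collected. Viable cells were double-negative. Values are mean ± S.D. of 3–5 biological replicates; unpaired t-test versus untreated.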

Data set [11] has as its system murine AML cell line B117P. Nature of the data set: Murine cytotoxicity assay, B117P. Format: cell-based. Conditions: Mus musculus, read-out: Growth inhibitory activity (IC50) B117P. An outline of the steps: as §3
The next data set in a line: Measured LogD7.4. Format: physicochemical. Conditions: pH 7.4. Summed up: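 LogD at pH 7.4 was determined experimentally by liquid-liquid distribution chromatography, run by a contract analytical lab. Each value is the average of two measurements. The assay's measurable range is 1–5 log units.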
Data set [12] has as its system TEX cells. Nature of the data set: Methylcellulose clonal growth assay with TEX cells. Format: cell-based, human. To be noted: 2.5 µM; 11 d growth on methylcellulose. Summed up: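 TEX cells were suspended in methylcellulose medium with penicillin (100 I.U./mL) and streptomycin (100 µg/mL) at a final 1.2 × 10⁴ cells/mL, i.e. 6,000 cells/well. Test compound, diluted in TEX medium, or DMSO (0.05%, control) was added. Cells were plated as technical triplicates and grown 11 d at 37 °C, 5% CO₂. Two people counted colonies independently at 10X. Values are the mean of 3 biological replicates ± S.D., with unpaired t-tests against DMSO.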

For data set [13], the system named is TEX cells. Nature of the data set: Alamar blue cytotoxicity assay, TEX. Format: cell-based, human. To be noted: Homo sapiens, 48 h, read-out: Growth inhibitory activity (IC50) TEX. Summed up:
as §1

For data set [14] the following is noted: mice, oral dosing 40 mg/kg; cited from earlier work.
For data set [15], the system named is murine AML cell line B140P. Briefly: Murine cytotoxicity assay, B140P. Format: cell-based. To be noted: Mus musculus, read-out: Growth inhibitory activity (IC50) B140P. Summed up:
as §3

Data set [16] has as its system TEX cells. Briefly: Intracellular ROS induction. Format: cell-based, human. Conditions: 100 µM, 30 min. Summed up:
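TEX cells were seeded at 5 × 10⁵ cells/mL and incubated overnight at 37 °C, 5% CO₂. They were then exposed to test compound at 25 or 100 µM, with H₂O₂ 100 µM as positive control. CellROX Green (5 µM final) was added at once, followed by 30 min at 37 °C. Cells were washed twice in FACS buffer and 5 × 10⁴ events recorded. Median fluorescence was normalized to untreated control. Runs were in quadruplicate (H₂O₂ triplicate); mean ± S.D.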

In data set [17] the test system is CD34+CD38− BM cells. To be noted: 5 µM for 18 hrs; cited from earlier work.
The conditions of data set [18]: mouse plasma; cited from earlier work.
A further data set concerns total BM. Conditions: cited from earlier work.
Data set [19] has as its system total bone marrow cell population. Nature of the data set: Flow cytometry viability of total bone marrow cells. Format: cell-based, human. Conditions: 25 µM, 12 h. An outline of the steps: as §2

Like-named read-outs stand apart in the source and are kept apart here.

What is called Cmax is the highest concentration seen after dosing. Turning to `C/C1=C\CC[C@@]2(C)O[C@@H]2[C@H]2OC(=O)[C@@H](CN(C)C)[C@@H]2CC1.O=C(O)/C=C/C(=O)O` [DMAPT, dimethylamino-parthenolide fumarate], the IC50 in data set [1] came to 12.3 ± 2.7 µM; in data set [2] (read-out: Growth inhibitory activity (IC50) MCF-7, mean ± S.D.), 10.4 ± 1.2 µM; in [4] (mean ± S.D.), 1.9 ± 0.4 µM; in the data set with DU-145 (prostate cancer) it was 8.4 ± 4.5 µM; in data set [6], 7.1 ± 0.4 µM. For the same compound, the Cmax in [3] was 61 µM; in data set [5] it was 25 µM. The toxicity to mice entry in the data set with mice was “no measurable toxicity”. In addition, the “increase of water solubility versus PTL” value in [7] is ~ 1000 fold.
Broadly, the viability is a per cent measure of how many cells are alive, often set against a control. The chromatographic logD is lipophilicity estimated from chromatographic retention. Higher therefore signals higher lipophilicity. Take `C=C1C(=O)O[C@H]2[C@H]1CC/C(C)=C/CC[C@@]1(C)O[C@@H]21` [PTL, Parthenolide]: in the data set on CD34+CD38− BM cells [8], the “toxicity to primitive CD34+CD38− BM cells” value was “no significant toxicity”. Also, the IC50 was found to be 3.4 ± 1.1 µM in data set [9]; 4.7 ± 1.6 µM in [10]; 1.1 ± 0.2 µM in data set [11]; 9.7 ± 2.8 µM in data set [2] (Homo sapiens, MCF7, read-out: Growth inhibitory activity (IC50) MCF-7); 2.8 ± 0.2 µM in the data set on TEX cells [13]; 4.7 ± 1.6 µM in [4] (Homo sapiens, CCRF-CEM). The IC50 in data set [15] is 5.8 ± 2.3 µM. In addition, the viability at 25 µM in the data set with CD34+CD38− TEX cells was 1 to 10%. In “Measured LogD7.4”, this compound came in with a chromatographic logD of 1.79. Besides, in the data set on TEX cells [12], the “Colonies (mean number ± S.D.)” value is reported as 2.6 ± 2.7. For the same compound, the concentration in serum result in data set [14] was “approximately 200 nM”. In addition, the “induction of intracellular ROS (MFI normalized to untreated control)” value in the data set on TEX cells [16] was 1.6 fold. The “toxicity to CD34+CD38− BM cells” value with CD34+CD38− BM cells [17] is given as “non-toxic”. For the same compound, the “plasma half-life t1/2” value in [18] is 1.6 h. In addition, the “toxicity to total BM” value with total BM (5 µM for 18 hrs) is reported as “non-toxic”. For the same compound, the “overall BM toxicity” value with total BM (7.5 µM for 18 hrs) was “some overall BM toxicity”. Also, in [19], the “reduction in total BM viability” value is reported as 48%.
